Experimental findings from ChEMBL document CHEMBL1122747, “Potential antitumor agents. 42. Structure-activity relationships for acridine-substituted dimethyl phosphoramidate derivatives of 9-anilinoacridine” (J Med Chem, 1984) are described below.

Series [1] relates to P388. The series is described as follows: In vivo inhibition of P388 in mice for optimal (highest nonacutely toxic) dose (OD). Type of series: functional, Mus musculus. In outline: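 F1 (DBA/2J × C57BlJ) mice, 19-21 g, either sex, inoculated with 10^6 P388 leukemia cells on day 0. Drug given ip in 0.1 mL 30% aqueous ethanol on days 1, 5 and 9, as a solution or, at highest doses, as a sonicated suspension. Doses stepped down from a toxic level at 0.67-fold intervals. Groups of six mice; ILS relative to 20-30 controls. OD is the highest nonacutely toxic daily dose.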

Series [2] in a line: Lipophilicity (Rm) (liquid chromatography). It is filed as physicochemical. Put shortly: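 Rm is measured for drug cations at pH 2 by liquid-liquid chromatography on a cellulose support.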
The nature of series [3]: Binding affinity towards poly[d(A-T)] (fluorometric method). It is filed as ADME. In outline: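 Log R for binding to poly[d(A-T)] measured fluorometrically, corrected for quenching.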
Series [4] concerns P388. Put plainly: In vivo tumor cell selectivity (ILSmax values)for percentage increase in life span of treated animals over that of P388 tumor bearing untreated control animals. It is filed as functional, Mus musculus.
The subject of series [5] is P388. The series is described as follows: In vivo dose of drug needed for a percentage increase of 50% in life span of tumor-bearing mice compared to untreated controls after inoculation of 10e6 P388 leukemia cells. It is filed as functional, Mus musculus.
The subject of a further series is L1210. Put plainly: In vitro test for 50% reduction of cell number (of control) after 70 hr incubation with cultures of murine L1210 leukemia cells. Type of series: functional. The settings on record: Mus musculus, L1210, 70 h; read-out: ID50 (the source's name).

The molecule `COc1cc(NP(=O)(OC)OC)ccc1Nc1c2ccccc2nc2cc(Cl)ccc12` displayed an OD with P388 [1] of 13.3 mg/kg/day. The molecule further gave a Rm in series [2] of 0.61. Also, the “Log K” value in series [3] is listed as 6.4. Moreover, the Activity in the series with P388 [4] was 91%. In the series on P388 [5], this molecule registered a D50 of 5.5 mg/kg/day. The IC50 in the series on L1210 was 12 nM.
`COc1cc(NS(C)(=O)=O)ccc1Nc1c2ccccc2nc2cc(Br)ccc12` registered an OD with P388 [1] of 20 mg/kg/day. This molecule also yielded a Rm in series [2] of 0.34. The “Log K” value in series [3] is given as 6.29. Also, in the series on P388 [4], the Activity amounted to 133%. In the series on P388 [5], this molecule came in with a D50 of 4 mg/kg/day. The IC50 with L1210 is 50 nM.
In turn, `Cc1ccc2c(Nc3ccc(NS(C)(=O)=O)cc3)c3ccccc3nc2c1` had an OD in the series with P388 [1] of 50 mg/kg/day. Moreover, in series [2], the Rm is 0.24. In series [3], the “Log K” value was 6.41. Also, in the series with P388 [4], the Activity was determined as 73%. Moreover, in the series with P388 [5], the D50 was 27 mg/kg/day. In addition, the IC50 in the series with L1210 amounted to 8 nM.
In the series on P388 [1], `COc1cc(NS(C)(=O)=O)ccc1Nc1c2ccccc2nc2c(OC)cccc12` came in with an OD of 30 mg/kg/day. Besides, the Rm in series [2] amounted to 0.19. Moreover, in series [3], the “Log K” value came out at 5.94. This molecule yielded an Activity in the series with P388 [4] of 139%. The molecule also gave a D50 in the series on P388 [5] of 8 mg/kg/day. In addition, the IC50 with L1210 was 40 nM.
In series [2], `COc1cc(NS(C)(=O)=O)ccc1Nc1c2ccccc2nc2ccccc12` [AMSACRINE] gave a Rm of 0.18. The “Log K” value in series [3] stood at 5.57. For the same molecule, in the series with P388 [4], the Activity is on record as 58%. In the series on P388 [5], the D50 is 3 mg/kg/day.
Regarding `CS(=O)(=O)Nc1ccc(Nc2c3ccccc3nc3cc(Cl)ccc23)cc1`, the OD in the series with P388 [1] was 65 mg/kg/day. Moreover, the Rm in series [2] came out at 0.14. Also, the “Log K” value in series [3] is 6.89. Further, the Activity in the series with P388 [4] stood at 53%. The D50 in the series with P388 [5] was 60 mg/kg/day. Also, in the series on L1210, the IC50 came to 50 nM.
`COc1cccc2c(Nc3ccc(NP(=O)(OC)OC)cc3)c3ccccc3nc12` had an OD in the series on P388 [1] of 45 mg/kg/day. The Rm in series [2] is given as 0.33. For the same molecule, the “Log K” value in series [3] came to 6.53. Further, the Activity in the series with P388 [4] turned out to be 50%. The D50 in the series on P388 [5] was found to be 45 mg/kg/day. Moreover, the IC50 in the series with L1210 was determined as 20 nM.
As for `COc1cc(NP(=O)(OC)OC)ccc1Nc1c2ccccc2nc2c(C)cccc12`, the OD in the series with P388 [1] turned out to be 8.9 mg/kg/day. Besides, the Rm in series [2] worked out at 0.44. The “Log K” value in series [3] is on record as 6.16. In the series on P388 [5], this molecule gave a D50 of 3 mg/kg/day. Further, the IC50 in the series with L1210 amounted to 18 nM.
As for `CS(=O)(=O)Nc1ccc(Nc2c3ccccc3nc3ccccc23)cc1`, in the series on P388 [1], the OD was 150 mg/kg/day. The molecule further gave a Rm in series [2] of 0. Also, the Activity with P388 [4] was 102%. In addition, in the series on P388 [5], the D50 turned out to be 35 mg/kg/day. Also, the IC50 in the series on L1210 was found to be 35 nM.
The molecule `COP(=O)(Nc1ccc(Nc2c3ccccc3nc3ccccc23)cc1)OC` registered an OD with P388 [1] of 45 mg/kg/day. Besides, in series [2], the Rm was found to be 0.34. Further, in series [3], the “Log K” value is 6.26. Moreover, the Activity in the series on P388 [4] was 107%. Also, the D50 in the series on P388 [5] came to 15 mg/kg/day. Also, the IC50 in the series with L1210 stood at 15 nM.
Regarding `COP(=O)(Nc1ccc(Nc2c3ccccc3nc3c(C)cccc23)cc1)OC`, the OD in the series on P388 [1] amounted to 20 mg/kg/day. This molecule also displayed a Rm in series [2] of 0.46. For the same molecule, in series [3], the “Log K” value was found to be 6.75. The same molecule returned a D50 with P388 [5] of 9 mg/kg/day. Also, the IC50 in the series with L1210 came out at 9 nM.
Molecule `COc1cc(NS(C)(=O)=O)ccc1Nc1c2ccccc2nc2cc(Cl)ccc12` came in with an OD with P388 [1] of 20 mg/kg/day. The Rm in series [2] was 0.32. For the same molecule, the “Log K” value in series [3] is 6.06. The molecule also showed an Activity in the series on P388 [4] of 232%. Besides, the D50 with P388 [5] was found to be 5 mg/kg/day. Moreover, in the series with L1210, the IC50 was determined as 70 nM.
As to `COP(=O)(Nc1ccc(Nc2c3ccccc3nc3cc(N)ccc23)cc1)OC`, the OD in the series with P388 [1] turned out to be 5.9 mg/kg/day. Besides, the Rm in series [2] is 0.06. For the same molecule, the “Log K” value in series [3] is reported as 6.9. Besides, the Activity in the series with P388 [4] was 58%. The molecule also registered a D50 in the series on P388 [5] of 5 mg/kg/day. Also, the IC50 in the series on L1210 was 385 nM.
In turn, `CNC(=O)c1cccc2c(Nc3ccc(NS(C)(=O)=O)cc3OC)c3ccccc3nc12` returned an OD in the series with P388 [1] of 30 mg/kg/day. This molecule also registered a Rm in series [2] of 0.06. Moreover, the “Log K” value in series [3] is reported as 5.54. Further, in the series on P388 [4], the Activity was 127%. In the series with P388 [5], this molecule displayed a D50 of 8 mg/kg/day. For the same molecule, the IC50 with L1210 came out at 270 nM.
As for `CNC(=O)c1cccc2c(Nc3ccc(NP(=O)(OC)OC)cc3OC)c3ccccc3nc12`, in the series with P388 [1], the OD was determined as 30 mg/kg/day. The Rm in series [2] was found to be 0.28. Further, in series [3], the “Log K” value is reported as 5.94. This molecule also had a D50 in the series with P388 [5] of 13 mg/kg/day. Further, the IC50 in the series with L1210 is 18 nM.
`COP(=O)(Nc1ccc(Nc2c3ccccc3nc3cc(Cl)ccc23)cc1)OC` had an OD in the series with P388 [1] of 45 mg/kg/day. The same molecule had a Rm in series [2] of 0.46. Besides, the “Log K” value in series [3] is listed as 7. Also, the Activity with P388 [4] came to 62%. In addition, the D50 in the series on P388 [5] amounted to 35 mg/kg/day. Besides, the IC50 in the series with L1210 turned out to be 16 nM.
On to `Cc1cccc2c(Nc3ccc(NS(C)(=O)=O)cc3)c3ccccc3nc12`, for which the OD in the series on P388 [1] amounted to 66 mg/kg/day. In series [2], the Rm was determined as 0.07. Also, the “Log K” value in series [3] was determined as 6.52. The Activity in the series on P388 [4] turned out to be 75%. The D50 in the series with P388 [5] was found to be 50 mg/kg/day. Besides, the IC50 with L1210 turned out to be 17 nM.
`COc1cc(NS(C)(=O)=O)ccc1Nc1c2ccccc2nc2c(C)cccc12`: in the series on P388 [1], the OD came out at 20 mg/kg/day. In series [2], the Rm worked out at 0.25. The “Log K” value in series [3] was 6.03. This molecule registered an Activity in the series on P388 [4] of 172%. In the series on P388 [5], this molecule returned a D50 of 4 mg/kg/day. Moreover, the IC50 with L1210 was determined as 30 nM.
Take `COc1cc(NP(=O)(OC)OC)ccc1Nc1c2ccccc2nc2c(OC)cccc12`: the OD with P388 [1] was 9 mg/kg/day. This molecule yielded a Rm in series [2] of 0.47. Besides, the “Log K” value in series [3] came to 6.09. For the same molecule, the Activity in the series on P388 [4] stood at 76%. Also, in the series on P388 [5], the D50 is 6 mg/kg/day. For the same molecule, the IC50 with L1210 is 12 nM.
`COP(=O)(Nc1ccc(Nc2c3ccccc3nc3cc(C)ccc23)cc1)OC` returned an OD with P388 [1] of 20 mg/kg/day. The same molecule yielded a Rm in series [2] of 0.49. Moreover, the “Log K” value in series [3] was determined as 6.77. The molecule further came in with an Activity with P388 [4] of 84%. This molecule also displayed a D50 with P388 [5] of 6 mg/kg/day. Further, the IC50 with L1210 worked out at 7 nM.
In turn, `CNC(=O)c1cccc2c(Nc3ccc(NP(=O)(OC)OC)cc3)c3ccccc3nc12` displayed an OD with P388 [1] of 66 mg/kg/day. For the same molecule, the Rm in series [2] is given as 0.18. Besides, in series [3], the “Log K” value was 6.46. Besides, the Activity with P388 [4] came out at 56%. This molecule also returned a D50 with P388 [5] of 60 mg/kg/day. Besides, the IC50 in the series on L1210 was 97 nM.
As for `CS(=O)(=O)Nc1ccc(Nc2c3ccccc3nc3cc(N)ccc23)cc1`, the OD in the series on P388 [1] was 8.9 mg/kg/day. In addition, the Rm in series [2] is -0.18. The “Log K” value in series [3] is 6.82. Further, in the series with P388 [4], the Activity is 67%. In addition, the D50 in the series with P388 [5] turned out to be 8 mg/kg/day. Also, the IC50 in the series on L1210 stood at 10 nM.
